Reference: ChEMBL document CHEMBL1138278, “Aromatic amide derivatives of 5,6-dimethoxy-2,3-dihydro-1H-inden(-1-yl)acetic acid as anti-inflammatory agents free of ulcerogenic liability” (Bioorg Med Chem Lett, 2007)

Tests used:
Rattus norvegicus [1] = test: Antipyretic activity against LPS-induced pyresis in Wistar rat assessed as change in rectal temperature at 10 mg/kg, po after 1 hr; assay type: functional
Outline: (§1)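 Male Wistar rats (170 ± 20 g) dosed orally: test agents at 100 mg/kg, indomethacin and aspirin at 10 mg/kg and 100 mg/kg. Half an hour later, LPS in apyrogenic saline given at 100 µg/kg i.p. Rectal temperature taken by telethermometer probe immediately before LPS and hourly from 1 to 7 h after. Change in temperature reported; means ± SEM, n = 6.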

Rattus norvegicus [2] = test: Antipyretic activity against LPS-induced pyresis in Wistar rat assessed as change in rectal temperature at 10 mg/kg, po after 3 hrs; assay type: functional; outline: as §1
Rattus norvegicus [3] = test: Antipyretic activity against LPS-induced pyresis in Wistar rat assessed as change in rectal temperature at 10 mg/kg, po after 4 hrs; assay type: functional; outline: as §1
Rattus norvegicus [4] = test: Antipyretic activity against LPS-induced pyresis in Wistar rat assessed as change in rectal temperature at 100 mg/kg, po after 2 hrs
Mus musculus [5] = test: Analgesic activity in Swiss Albino mouse assessed as number of acetic acid-induced writhing at 100 mg/kg, po after 1 hr relative to control
Rattus norvegicus [6] = test: Antipyretic activity against LPS-induced pyresis in Wistar rat assessed as change in rectal temperature at 10 mg/kg, po after 5 hrs; assay type: functional; outline: as §1
Rattus norvegicus [7] = test: Antipyretic activity against LPS-induced pyresis in Wistar rat assessed as change in rectal temperature at 100 mg/kg, po after 7 hrs
Mus musculus [8] = test: Analgesic activity in Swiss Albino mouse assessed as inhibition of acetic acid-induced writhing responses at 10 mg/kg, po after 1 hr; assay type: functional
Outline: (§2)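 Mice dosed orally; one hour later injected i.p. with 1% v/v acetic acid at 0.1 ml/10 g. Writhings counted over 15 min, starting five minutes after injection. Means ± SEM, n = 6; p < 0.05 versus control group.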

Rattus norvegicus [9] = test: Antipyretic activity against LPS-induced pyresis in Wistar rat assessed as change in rectal temperature at 100 mg/kg, po after 6 hrs
Mus musculus [10] = test: Analgesic activity in Swiss Albino mouse assessed as inhibition of acetic acid-induced writhing responses at 100 mg/kg, po after 1 hr; assay type: functional; outline: as §2
Rattus norvegicus [11] = test: Antipyretic activity against LPS-induced pyresis in Wistar rat assessed as change in rectal temperature at 100 mg/kg, po after 2 hrs; assay type: functional; outline: as §1
Rattus norvegicus [12] = test: Antiarthritic activity against adjuvant-induced arthritis in Wistar rat assessed as inhibition of paw edema at 10 mg/kg, po on day 13; assay type: functional; details: 312 h
Outline: (§3)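 Male Wistar rats (160 ± 10 g) dosed orally once daily for 14 days, from the day before injecting 0.1 ml Freund's complete adjuvant into the subplantar surface of the right hind paw. Paw swelling, including the uninjected left paw, and body weight recorded. Means ± SEM, n = 6; p < 0.05 versus control.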

Rattus norvegicus [13] = test: Antiarthritic activity against adjuvant-induced arthritis in Wistar rat assessed as weight change at 10 mg/kg, po; assay type: functional; outline: as §3
Rattus norvegicus [14] = test: Antipyretic activity against LPS-induced pyresis in Wistar rat assessed as change in rectal temperature at 100 mg/kg, po after 3 hrs; assay type: functional; outline: as §1
Rattus norvegicus [15] = test: Antipyretic activity against LPS-induced pyresis in Wistar rat assessed as change in rectal temperature at 100 mg/kg, po after 1 hr; assay type: functional; outline: as §1
Rattus norvegicus [16] = test: Antiarthritic activity against adjuvant-induced arthritis in Wistar rat assessed as inhibition of paw edema at 10 mg/kg, po on day 8; assay type: functional; details: 192 h; outline: as §3
Rattus norvegicus [17] = test: Antiinflammatory activity in Wistar rat assessed as inhibition of carrageenan-induced paw edema at 10 mg/kg, after 4 hrs; assay type: functional
Outline: (§4)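 Male Wistar rats, 170 ± 20 g, dosed orally; 0.1 ml of 1% carrageenan injected into the right hind paw subplantar region 1 h after dosing. Paw volume read by plethysmometer at 0, 1, 2, 3, 4, 6 and 24 h after carrageenan. Percent inhibition of edema is calculated against the control group. n = 6, mean ± SEM.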

Rattus norvegicus [18] = test: Antiinflammatory activity in Wistar rat assessed as inhibition of carrageenan-induced paw edema at 10 mg/kg, after 1 hr; assay type: functional; outline: as §4
Rattus norvegicus [19] = species on record: Rattus norvegicus; test: animal or person; details: Wistar, 2 h, read-out: Inhibition
Rattus norvegicus [20] = test: Toxicity in 24 hrs fasted Wistar rat assessed as ulcer index […], po after 14 days; assay type: organism-based; set-up: route oral; details: in vivo, 336 h
Outline: (§5)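 Male Wistar rats (175 ± 25 g) fasted 24 h and dosed orally. Acute arm: test agents at 100 mg/kg, indomethacin at 30 mg/kg; rats killed after 6 h, stomachs opened along the greater curvature and scored for ulcers. Chronic arm: 14-day dosing, stomachs examined post mortem at the end of the arthritis study. Ulcer index means ± SEM, n = 4.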

Rattus norvegicus [21] = test: Antipyretic activity against LPS-induced pyresis in Wistar rat assessed as change in rectal temperature at 100 mg/kg, po after 5 hrs; assay type: functional; outline: as §1
Rattus norvegicus [22] = test: Antiarthritic activity against adjuvant-induced arthritis in Wistar rat assessed as inhibition of paw edema at 10 mg/kg, po on day 3; assay type: functional; details: 72 h; outline: as §3
Rattus norvegicus [23] = test: Antiinflammatory activity in Wistar rat assessed as inhibition of carrageenan-induced paw edema at 10 mg/kg, after 6 hrs; assay type: functional
Outline: (§6)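 Male Wistar rats (170 ± 20 g) dosed orally: test agents at 100 mg/kg, reference at 10 mg/kg. One hour later, 0.1 ml of 1% carrageenan injected subplantar into the right hind paw.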

Rattus norvegicus [24] = test: Antipyretic activity against LPS-induced pyresis in Wistar rat assessed as change in rectal temperature at 100 mg/kg, po after 4 hrs; assay type: functional; outline: as §1
Rattus norvegicus [25] = test: Antipyretic activity against LPS-induced pyresis in Wistar rat assessed as change in rectal temperature at 100 mg/kg, po after 7 hrs; assay type: functional; outline: as §1
Rattus norvegicus [26] = test: Antiinflammatory activity in Wistar rat assessed as inhibition of carrageenan-induced paw edema at 10 mg/kg, after 24 hrs; assay type: functional; outline: as §6
Rattus norvegicus [27] = test: Toxicity in 24 hrs fasted Wistar rat assessed as ulcer index at 30 mg/kg, po after 6 hrs; assay type: organism-based; set-up: dose 30 mg/kg, route oral; details: in vivo; outline: as §5
Mus musculus [28] = test: Analgesic activity in Swiss Albino mouse assessed as number of acetic acid-induced writhing at 100 mg/kg, po after 1 hr relative to control; assay type: functional; outline: as §2
Rattus norvegicus [29] = test: Antipyretic activity against LPS-induced pyresis in Wistar rat assessed as change in rectal temperature at 100 mg/kg, po after 6 hrs; assay type: functional; outline: as §1
Rattus norvegicus [30] = test: Antiinflammatory activity in Wistar rat assessed as inhibition of carrageenan-induced paw edema at 10 mg/kg, after 3 hrs; assay type: functional; outline: as §4
Rattus norvegicus [31] = test: Antiinflammatory in SKF-525A pretreated Wistar rat assessed as inhibition of carrageenan-induced paw edema at 100 mg/kg, po after 24 hrs; assay type: functional
Rattus norvegicus [32] = test: Antiinflammatory activity in Wistar rat assessed as inhibition of carrageenan-induced paw edema at 100 mg/kg, after 24 hrs; assay type: functional; outline: as §6
Rattus norvegicus [33] = test: Antiinflammatory in SKF-525A pretreated Wistar rat assessed as inhibition of carrageenan-induced paw edema at 100 mg/kg, po after 6 hrs; assay type: functional
Rattus norvegicus [34] = test: Antiarthritic activity against adjuvant-induced arthritis in Wistar rat assessed as inhibition of paw edema at 100 mg/kg, po on day 8; assay type: functional; details: 192 h; outline: as §3
Rattus norvegicus [35] = test: Antiinflammatory activity in Wistar rat assessed as inhibition of carrageenan-induced paw edema at 100 mg/kg, after 1 hr; assay type: functional; outline: as §6
Rattus norvegicus [36] = test: Antiarthritic activity against adjuvant-induced arthritis in Wistar rat assessed as inhibition of paw edema at 100 mg/kg, po on day 13; assay type: functional; details: 312 h; outline: as §3
Rattus norvegicus [37] = test: Antiinflammatory activity in Wistar rat assessed as inhibition of carrageenan-induced paw edema at 100 mg/kg, after 3 hrs; assay type: functional; outline: as §6
Rattus norvegicus [38] = test: Antiinflammatory in SKF-525A pretreated Wistar rat assessed as inhibition of carrageenan-induced paw edema at 100 mg/kg, po after 3 hrs; assay type: functional
Rattus norvegicus [39] = test: Toxicity in 24 hrs fasted Wistar rat assessed as ulcer index at 100 mg/kg, po after 6 hrs; assay type: organism-based; set-up: dose 100 mg/kg, route oral; details: in vivo; outline: as §5
Rattus norvegicus [40] = test: Antiarthritic activity against adjuvant-induced arthritis in Wistar rat assessed as inhibition of paw edema at 100 mg/kg, po on day 3; assay type: functional; details: 72 h; outline: as §3
Rattus norvegicus [41] = test: Antiinflammatory activity in Wistar rat assessed as inhibition of carrageenan-induced paw edema at 100 mg/kg, after 6 hrs; assay type: functional; outline: as §6
Rattus norvegicus [42] = test: Antiinflammatory activity in Wistar rat assessed as inhibition of carrageenan-induced paw edema at 100 mg/kg, after 2 hrs; assay type: functional; outline: as §6
Rattus norvegicus [43] = test: Antiinflammatory in SKF-525A pretreated Wistar rat assessed as inhibition of carrageenan-induced paw edema at 100 mg/kg, po after 2 hrs; assay type: functional
Rattus norvegicus [44] = test: Antiinflammatory activity in Wistar rat assessed as inhibition of carrageenan-induced paw edema at 100 mg/kg, after 4 hrs; assay type: functional; outline: as §6
Rattus norvegicus [45] = test: Antiinflammatory in SKF-525A pretreated Wistar rat assessed as inhibition of carrageenan-induced paw edema at 100 mg/kg, po after 1 hr; assay type: functional
Rattus norvegicus [46] = test: Antiarthritic activity against adjuvant-induced arthritis in Wistar rat assessed as weight change at 100 mg/kg, po; assay type: functional; outline: as §3
Rattus norvegicus [47] = test: Antiinflammatory in SKF-525A pretreated Wistar rat assessed as inhibition of carrageenan-induced paw edema at 100 mg/kg, po after 4 hrs; assay type: functional

## CC(=O)Oc1ccccc1C(=O)O [ASPIRIN]
Rattus norvegicus [1]
  Activity: -0.43 °C
Rattus norvegicus [2]
  Activity: -0.51 °C
Rattus norvegicus [3]
  Activity: 0.11 °C
Rattus norvegicus [4]
  Activity: -1.45 °C
Mus musculus [5]
  Activity: 13.33
Rattus norvegicus [6]
  Activity: 0.2 °C
Rattus norvegicus [7]
  Activity: 0.31 °C
Mus musculus [8]
  inhibition in vivo at 10 mg/kg: 61.5%
Rattus norvegicus [9]
  Activity: 0.25 °C

## COc1ccc2c(c1)c(CC(=O)O)c(C)n2C(=O)c1ccc(Cl)cc1 [INDOMETHACIN]
Mus musculus [10]
  inhibition in vivo at 100 mg/kg: 51.5%
Rattus norvegicus [11]
  Activity: -1.03 °C
Rattus norvegicus [12]
  inhibition in vivo at 10 mg/kg: 46.5%
Rattus norvegicus [13]
  Activity: 5.68 g
Rattus norvegicus [14]
  Activity: -0.11 °C
Rattus norvegicus [15]
  Activity: -0.39 °C
Rattus norvegicus [16]
  inhibition in vivo at 10 mg/kg: 43.9%
Rattus norvegicus [17]
  inhibition in vivo at 10 mg/kg: 57.8%
Rattus norvegicus [18]
  inhibition in vivo at 10 mg/kg: 50%
Rattus norvegicus [19]
  inhibition in vivo at 10 mg/kg: 58%
Rattus norvegicus [20]
  UI: 42
Rattus norvegicus [21]
  Activity: 0.3 °C
Rattus norvegicus [22]
  inhibition in vivo at 10 mg/kg: 37.5%
Rattus norvegicus [23]
  inhibition in vivo at 10 mg/kg: 48.1%
Rattus norvegicus [24]
  Activity: 0.22 degrees C
Rattus norvegicus [25]
  Activity: 0.55 °C
Rattus norvegicus [26]
  inhibition in vivo at 10 mg/kg: 13.3%
Rattus norvegicus [27]
  UI: 31.37
Mus musculus [28]
  Activity: 16.83
Rattus norvegicus [29]
  Activity: 0.35 °C
Rattus norvegicus [30]
  inhibition in vivo at 10 mg/kg: 65.2%

## COc1cc2c(cc1OC)C(CC(=O)Nc1ccc(Cl)cc1)CC2 (stereo unspecified)
Rattus norvegicus [31]
  inhibition in vivo at 100 mg/kg: 68.2%
Mus musculus [10]
  inhibition in vivo at 100 mg/kg: 73.5%
Rattus norvegicus [32]
  inhibition in vivo at 100 mg/kg: 70%
Rattus norvegicus [33]
  inhibition in vivo at 100 mg/kg: 59.6%
Rattus norvegicus [11]
  Activity: -1.69 °C
Rattus norvegicus [34]
  inhibition in vivo at 100 mg/kg: 8.08%
Rattus norvegicus [14]
  Activity: -0.54 °C
Rattus norvegicus [15]
  Activity: -0.47 °C
Rattus norvegicus [35]
  inhibition in vivo at 100 mg/kg: 71.9%
Rattus norvegicus [36]
  inhibition in vivo at 100 mg/kg: 4.69%
Rattus norvegicus [21]
  Activity: 0.17 °C
Rattus norvegicus [37]
  inhibition in vivo at 100 mg/kg: 60.9%
Rattus norvegicus [38]
  inhibition in vivo at 100 mg/kg: 56.7%
Rattus norvegicus [39]
  UI: 0
Rattus norvegicus [40]
  inhibition in vivo at 100 mg/kg: 28.6%
Rattus norvegicus [41]
  inhibition in vivo at 100 mg/kg: 61.1%
Rattus norvegicus [42]
  inhibition in vivo at 100 mg/kg: 63%
Rattus norvegicus [43]
  inhibition in vivo at 100 mg/kg: 56.1%
Rattus norvegicus [44]
  inhibition in vivo at 100 mg/kg: 60.9%
Rattus norvegicus [24]
  Activity: -0.11 °C
Rattus norvegicus [25]
  Activity: 0.4 °C
Mus musculus [28]
  Activity: 9.17
Rattus norvegicus [45]
  inhibition in vivo at 100 mg/kg: 64.3%
Rattus norvegicus [46]
  Activity: 3.51 g
Rattus norvegicus [47]
  inhibition in vivo at 100 mg/kg: 57.9%
Rattus norvegicus [29]
  Activity: 0.41 °C
